Source: PubChem BioAssay
The list is not random: actives were taken first. Their share in the collection is about 4.6%.
OX1R antag-1: antagonists of human orexin 1 receptor (OX1R) | 330,000 compounds, 1.8% hits | OX1R-expressing cells, FRET antagonist read-out | Orexin/Hypocretin receptor type 1 (Homo sapiens), O43613 | inhibition, % at 6.6 µM | AID 485270, 2010; in the data active = inhibition mostly above about 38%, no sharp cut-off; inactive = mostly below about 40%;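 also: 0% = agonist challenge alone and 100% = reference antagonist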
Target sequence (O43613 whole entry, looked up): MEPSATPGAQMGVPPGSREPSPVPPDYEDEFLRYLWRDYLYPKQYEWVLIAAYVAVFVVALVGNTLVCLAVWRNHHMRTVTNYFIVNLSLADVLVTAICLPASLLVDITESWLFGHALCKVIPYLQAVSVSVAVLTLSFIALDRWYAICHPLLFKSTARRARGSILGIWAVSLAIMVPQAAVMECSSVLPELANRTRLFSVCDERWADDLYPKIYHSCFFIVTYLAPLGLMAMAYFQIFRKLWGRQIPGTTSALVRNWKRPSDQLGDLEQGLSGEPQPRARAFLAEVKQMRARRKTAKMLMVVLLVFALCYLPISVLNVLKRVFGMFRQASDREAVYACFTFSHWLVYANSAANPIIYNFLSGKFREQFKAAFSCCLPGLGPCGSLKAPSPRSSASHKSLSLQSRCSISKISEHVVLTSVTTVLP
GPR7 antagonist: GPR7 receptor antagonists, primary screen, cell-based, fluorescence, single concentration; Neuropeptides B/W receptor type 1 (Homo sapiens), P48145; GPR7-expressing cells, fluorescence antagonist assay; inhibition, % at 4.4 µM; 290,000 compounds, 1.1% hits; in the data active = inhibition above about 16%, passing the limit was not always enough;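 also: cells stimulated with the agonist NPW; 0% = agonist with vehicle and 100% = vehicle without agonist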
TAAR1 ag: human TAAR1 agonists, primary screen, Fluo-8 calcium fluorescence, CHO RD-HGA16 cells. AID 624467, 2012. 360,000 compounds, 0.99% hits. activation, % at 3 µM. vehicle wells 0%, saturating PEA agonist 100%. Trace amine-associated receptor 1 (Homo sapiens), Q96RJ0;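 active = activation above the mean activation of all test compounds in the run plus 3 SD, cut at about 38% in these data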
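Assay system: CHO-derived RD-HGA16 cells with stable Gα16 and human TAAR1; timing: 17-24 h seeding, 75 min 37 °C dye, 30 min RT; read-out: % activation from peak over basal fluorescence ratio, DMSO-to-PEA scaled; measured by: kinetic Fluo-8 calcium fluorescence; benchmarks: low control DMSO, high control PEA (EC100); doses: 3 µM single concentration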
CHO parental Ca: ATP-evoked calcium signal inhibitors, parental CHO, primary screen, counter-screen for OX1R antagonist project, cell-based, fluorescence, Fluo-8 calcium dye | parental CHO-K1, ATP-induced calcium, Fluo-8 fluorescence | inhibition, % at 5.6 µM | 330,000 compounds, 0.63% hits | AID 463079, 2010;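 active = inhibition above that plate's mean sample inhibition plus 3 SD, cut at about 26% in these data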;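 also: 0% = ATP-challenged DMSO wells and 100% = DMSO wells without ATP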
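Material: parental CHO cells / Compound: single nominal dose of 5.6 µM per compound / Signal: Fluo-8 fluorescence / Replicates: singlicate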
TAAR1 antagonist: human TAAR1 antagonists, primary screen, Fluo-8 calcium fluorescence, CHO RD-HGA16 cells; inhibition, % at 3 µM; Trace amine-associated receptor 1 (Homo sapiens), Q96RJ0; 360,000 compounds, 1.5% hits; AID 624466, 2012; antagonist;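 active = inhibition above a per-plate cutoff, the mean inhibition of test compounds on that plate plus 3 SD, cut at about 49% in these data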;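 also: 0% = DMSO plus EC80 beta-PEA response and 100% = DMSO alone without agonist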
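test system = CHO RD-HGA16 cells bearing hTAAR1 | replication = singlicate | controls = DMSO-only wells and EC80 β-PEA-stimulated wells | reagent = EC80 β-phenethylamine stimulus | read-out basis = percent inhibition of PEA-evoked calcium signal, max/basal emission ratio | schedule = seeding 17-24 h prior, 75-min 37 °C, 30-min RT dye loading | signal = kinetic Fluo-8 calcium fluorescence measurement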
OX1R antag-2: OX1R (HCRTR1) antagonists, primary screen, fluorescence, CHO/OX1R cells, Fluo-8 calcium, orexin A. inhibition, % at 5 µM. Orexin/Hypocretin receptor type 1 (Homo sapiens), O43613. 330,000 compounds, 0.43% hits. Fluo-8 calcium fluorescence;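 active = inhibition above its plate's threshold, mean inhibition of all tested compounds on the plate plus 3 SD, cut at about 37% in these data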;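 also: 0% = orexin A challenge wells and 100% = SB-334867-A antagonist wells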
Starred values were filed as active, the others as inactive; . = not tested or not shown.

SMILES	OX1R antag-1	GPR7 antagonist	TAAR1 ag	CHO parental Ca	TAAR1 antagonist	OX1R antag-2
Nc1c(Cl)ncnc1N/N=C/c1ccc2ccccc2n1	75*	-5	4	34	3	35
Cc1ccc(C)c(OCCC(=O)OCC(=O)NCc2ccccc2)c1	16	.	-2	5	-27	-20
Cc1ccc(Oc2nnc(-c3cccs3)c3ccccc23)cc1C	6	1	-1	40*	-2	-6
CN(C)CCCN(C(=O)c1ccc([N+](=O)[O-])s1)c1nc2cc3c(cc2s1)OCCO3	78*	2	10	-12	-1	-23
COc1ccc(Cn2c(C)c(CC(=O)Nc3ccc(Oc4cccnc4)c(C)c3)c3ccccc32)cc1	.	.	-1	.	23	.
O=C(O)Cn1c(O)c(C2=c3ccccc3=NC2=O)sc1=O	47*	2	0	-3	12	-9
CSc1nnc(-c2ccc([N+](=O)[O-])cc2)o1	62*	-6	2	-9	10	-3
CN1CCN(c2ccccc2NC(=O)c2cccc([N+](=O)[O-])c2)CC1	27	-12	0	-13	0	-29
CN(C)CCCN(C(=O)CCOc1ccccc1)c1nc2c(F)cccc2s1	.	-5	4	.	-5	.
O=C(Nc1nc(-c2ccc(Cl)s2)cs1)c1ccncc1	44*	-6	9	-20	-30	8
CCn1c(C)c(C(C)=O)c(N2CCN(C(c3ccccc3)c3ccccc3)CC2)nc1=S	9	-9	15	-11	50*	-33
O=C(Nc1ccc(F)cc1)Nc1ccc(NC(=O)c2ccccc2O)cc1	11	8	41*	16	58*	5
COc1c(OC)c(O)c2c(=O)c(O)c(-c3ccccc3)oc2c1OC	57*	0	7	-30	0	8
N#Cc1ccc(S(=O)(=O)NC(=O)[C@H]2O[C@@H](n3ccc(=O)[nH]c3=O)[C@H](O)[C@@H]2O)cc1	.	.	2	.	-19	.
CN(C)c1ccc(C(C(=O)NCC2CCCO2)N(C(=O)c2snc(C(N)=O)c2N)c2ccc3c(c2)OCO3)cc1 (stereo not given)	32	1	13	-8	22	-19
Cc1cccc(Nc2ncccc2C(=O)NCc2cccs2)c1C	4	2	38*	-3	29	-21
CC(=O)N1N=C(c2cccc(NS(C)(=O)=O)c2)CC1c1cccs1 (stereo not given)	10	-11	3	-13	0	-15
Cc1ccc2sc(NC(=O)c3cccc(N4C(=O)CCC4=O)c3)nc2c1C	26	4	48*	11	45	11
CCN(CC)c1ccc(/C=C/C(=O)c2ccc(Br)cc2)cc1	15	7	138*	91*	81*	99*
Cc1ccc(NC(=O)CSCC(=O)Nc2ccc(S(=O)(=O)N3CCOCC3)cc2)cc1	8	-9	4	-11	4	-20
Cc1cccc(NC(=O)CC2c3ccccc3Oc3ccccc32)c1	51*	3	0	-12	-14	-11
O=C(NCCC(F)(F)F)C1Cc2c(-c3ccc(Cl)cc3)ccnc2O1 (stereo not given)	.	.	-1	.	-11	.
CCc1nnc(N/N=C/c2ccc(-c3ccc([N+](=O)[O-])cc3)o2)n1N	40	-16	5	6	12	-3
O=c1c2ccccc2nc2c3ccccc3c(NCCO)nn12	50*	-12	2	-9	24	-19
Cc1ccc(C(=O)N/N=C/c2ccc(OC(=O)c3ccccc3Cl)cc2)cn1	16	9	16	7	47	8
SMILES	OX1R antag-1	GPR7 antagonist	TAAR1 ag	CHO parental Ca	TAAR1 antagonist	OX1R antag-2
CCCCNc1c(-c2cccc(-c3ccc(OC)cc3)c2)nc2ccc(C)cn12	52	.	12	74*	81*	46*
CC(C)C[C@H]1COc2ccc(Cl)cc2S(=O)(=O)N1	.	.	-2	.	2	.
CC(C)(CO)NCC(O)Cn1cc(C=O)c2ccccc21 (stereo not given)	14	-14	1	0	-5	-4
CCc1ccccc1NC(=O)CSc1nc(-c2ccccc2)nn1C(=O)c1cccc([N+](=O)[O-])c1	42*	-6	.	-22	.	-17
COCCn1c2nc(=O)n(-c3ccccc3)c(=O)c-2nc2ccccc21	.	.	59*	.	20	.
Cc1cc(C)cc(OCC(=O)N2N=C(C(F)(F)F)CC2(O)C(C)(C)C)c1 (stereo not given)	8	-12	12	40*	19	8
COC(=O)c1ccc(C(=O)OC)c(NC(=O)CN2CCN(c3ccccc3OC)CC2)c1	1	-8	8	-12	52*	5
COC(=O)/C(=C\c1ccc([N+](=O)[O-])o1)NC(=O)c1ccccc1	69*	5	1	2	18	-4
O=C(CN1C(=O)C2C3C=CC(C3)C2C1=O)OCC(=O)c1ccc([N+](=O)[O-])cc1 (stereo not given)	58*	5	-2	2	1	-16
Nc1ccn([C@@H]2O[C@H](C(=O)N[C@H](Cc3ccccc3)C(=O)Nc3ccc4scnc4c3)[C@@H](O)[C@H]2O)c(=O)n1	.	.	3	.	-18	.
CCOC(=O)/C(=C\c1ccc(Cl)cc1)c1nc2sc(C)c(C)c2c(=O)[nH]1	1	-1	14	-12	92*	-21
Cc1cc(C(=O)COc2ccccc2C(N)=O)c(C)n1CC1CCCO1 (stereo not given)	45	6	10	34*	19	34
COCCNC(=O)C1CCC(CNS(=O)(=O)c2cccc3nsnc23)CC1 (stereo not given)	24	-13	5	-4	-11	7
COc1ccc(NC(=O)c2cn(C)c(=O)c3cc(OC)c(OC)cc23)cc1OC	-1	4	0	0	-2	-11
CC(/C=N/NC(=O)c1sc(N)nc1C)=C\c1ccccc1	26	-11	40*	-14	-14	-7
Cc1cc(/C=N/Nc2ccc([N+](=O)[O-])cn2)c(C)n1-c1ccccc1	27	4	-4	-7	40	2
CSCCC(NS(=O)(=O)c1ccc(C)cc1)C(=O)Nc1ccc(C)cn1 (stereo not given)	25	.	4	-15	-17	-19
COc1cccc(NC(=O)CSc2nc3ccccc3n2C)c1	57*	6	4	-18	6	-19
Cc1ccc(N(C(=O)Cn2nnc3ccccc32)C(C(=O)NC2CCCCC2)c2cn(C)nc2C)cc1 (stereo not given)	1	-7	0	-8	4	-31
O=C(Nc1ccccc1)C1CCCN1S(=O)(=O)c1ccc(Br)cc1 (stereo not given)	64*	-14	0	-12	-30	16
